Results as given in ChEMBL document CHEMBL4689842, “EUbOPEN Chemogenomics Library wave 1” (2021).

Tested on: Fibroblast
Assay: Multiplex assay against human fibroblast
Assay type: toxicity, cell-based
In short: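 Live cells were stained at seeding with Hoechst33342, BioTracker Green Microtubule Cytoskeleton Dye, MitoTracker Red and Annexin V Alexa Fluor 680, then imaged on a CQ1 microscope at 37°C and 5% CO2 after compound addition. CellPathfinder machine-learning gating split cells into Hoechst high-intensity objects or normal cells. Normal cells were split into healthy, pyknosed or fragmented nuclei, and pyknosed cells into mitotic or apoptotic. Tubulin, mitochondrial-mass and membrane-permeability phenotypes are per cents of healthy-nucleus cells.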

[1] = 12 h, 1 µM, compound concentration 1 uM, replicate 1
[2] = 12 h, 1 µM, compound concentration 1 uM, replicate 2
[3] = 12 h, 10 µM, compound concentration 10 uM, replicate 1
[4] = 12 h, 10 µM, compound concentration 10 uM, replicate 2
[5] = 24 h, 1 µM, compound concentration 1 uM, replicate 1
[6] = 24 h, 1 µM, compound concentration 1 uM, replicate 2
[7] = 24 h, 10 µM, compound concentration 10 uM, replicate 1
[8] = 24 h, 10 µM, compound concentration 10 uM, replicate 2

## CCCS(=O)(=O)Nc1ccc(F)c(C(=O)c2c[nH]c3ncc(Cl)cc23)c1F [PLX-4720]
[1]
  Population Apoptotic (%): 55%
  Population Fragmented Nuclei (%): 20%
  Population Healthy Nuclei (%): 62%
  Population Hoechst High Intensity Objects (%): 10%
  Population Membrane Permeable-Phenotype (%): 5%
  Population Mitochondria Different-Phenotype (%): 6%
  Population Mitotic Cells (%): 44%
  Population Normal (%): 89%
  Population Pyknosed Nuclei (%): 17%
  Population Tubulin-Different-Phenotype (%): 14%
  Total Cell Count: 234
[2]
  Population Apoptotic (%): 28%
  Population Fragmented Nuclei (%): 56%
  Population Healthy Nuclei (%): 31%
  Population Hoechst High Intensity Objects (%): 29%
  Population Membrane Permeable-Phenotype (%): 22%
  Population Mitochondria Different-Phenotype (%): 11%
  Population Mitotic Cells (%): 71%
  Population Normal (%): 70%
  Population Pyknosed Nuclei (%): 12%
  Population Tubulin-Different-Phenotype (%): 27%
  Total Cell Count: 81
[3]
  Population Apoptotic (%): 65%
  Population Fragmented Nuclei (%): 23%
  Population Healthy Nuclei (%): 63%
  Population Hoechst High Intensity Objects (%): 13%
  Population Membrane Permeable-Phenotype (%): 3%
  Population Mitotic Cells (%): 34%
  Population Normal (%): 86%
  Population Pyknosed Nuclei (%): 13%
  Population Tubulin-Different-Phenotype (%): 5%
  Total Cell Count: 254
[4]
  Population Apoptotic (%): 60%
  Population Fragmented Nuclei (%): 65%
  Population Healthy Nuclei (%): 26%
  Population Hoechst High Intensity Objects (%): 36%
  Population Membrane Permeable-Phenotype (%): 6%
  Population Mitochondria Different-Phenotype (%): 6%
  Population Mitotic Cells (%): 40%
  Population Normal (%): 63%
  Population Pyknosed Nuclei (%): 8%
  Population Tubulin-Different-Phenotype (%): 0%
  Total Cell Count: 95
[5]
  Population Apoptotic (%): 53%
  Population Fragmented Nuclei (%): 25%
  Population Healthy Nuclei (%): 61%
  Population Hoechst High Intensity Objects (%): 11%
  Population Membrane Permeable-Phenotype (%): 7%
  Population Mitochondria Different-Phenotype (%): 10%
  Population Mitotic Cells (%): 46%
  Population Normal (%): 88%
  Population Pyknosed Nuclei (%): 12%
  Population Tubulin-Different-Phenotype (%): 22%
  Total Cell Count: 249
[6]
  Population Apoptotic (%): 25%
  Population Fragmented Nuclei (%): 47%
  Population Healthy Nuclei (%): 34%
  Population Hoechst High Intensity Objects (%): 40%
  Population Membrane Permeable-Phenotype (%): 13%
  Population Mitochondria Different-Phenotype (%): 6%
  Population Mitotic Cells (%): 75%
  Population Normal (%): 59%
  Population Pyknosed Nuclei (%): 18%
  Population Tubulin-Different-Phenotype (%): 13%
  Total Cell Count: 74
[7]
  Population Apoptotic (%): 70%
  Population Fragmented Nuclei (%): 23%
  Population Healthy Nuclei (%): 63%
  Population Hoechst High Intensity Objects (%): 18%
  Population Membrane Permeable-Phenotype (%): 3%
  Population Mitochondria Different-Phenotype (%): 4%
  Population Mitotic Cells (%): 29%
  Population Normal (%): 81%
  Population Pyknosed Nuclei (%): 12%
  Population Tubulin-Different-Phenotype (%): 1%
  Total Cell Count: 271
[8]
  Population Apoptotic (%): 50%
  Population Fragmented Nuclei (%): 64%
  Population Healthy Nuclei (%): 29%
  Population Hoechst High Intensity Objects (%): 31%
  Population Membrane Permeable-Phenotype (%): 10%
  Population Mitochondria Different-Phenotype (%): 10%
  Population Mitotic Cells (%): 50%
  Population Normal (%): 68%
  Population Pyknosed Nuclei (%): 5%
  Population Tubulin-Different-Phenotype (%): 10%
  Total Cell Count: 98
